The values that follow come from ChEMBL document CHEMBL4219113, “Pyridazine and pyridazinone derivatives as potent and selective factor XIa inhibitors” (Bioorg Med Chem Lett, 2018).

Molecules are shown by their SMILES. Some results are limits rather than exact numbers.

For data set [1], the system named is Plasma. The data set can be described thus: Anticoagulant activity in human plasma assessed as increase in activated partial thromboplastin time. It is filed as functional. The essentials: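 In vitro clotting test in human plasma measuring activated partial thromboplastin time (aPTT). EC1.5x is the concentration that extends aPTT to 1.5-fold.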
Data set [2] in a line: Oral bioavailability in dog at 0.5 mg/kg. In kind it is ADME, organism-based, Canis lupus familiaris. The note with it: in vivo. The essentials: (§1)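 Dogs received cassette dosing at 0.2–0.5 mg/kg orally and 0.2–0.4 mg/kg intravenously. The iv vehicle was 10% DMAC, 10% EtOH, 10% PG and 70% water. The oral vehicle was 10% EtOH, 70% PEG400 and 20% TPGS.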
In data set [3] the target is Coagulation factor XI (Homo sapiens, UniProt P03951). Put plainly: Inhibition of human factor 11a using pyro-Glu-Pro-Arg-pNA as substrate measured after 10 to 120 mins by spectrophotometric method.
Data set [4] in a line: Oral bioavailability in dog at 0.2 to 0.5 mg/kg. It is filed as ADME, organism-based, Canis lupus familiaris. The note with it: in vivo. In outline: as §1
A short description of data set [5]: Clearance in dog at 0.2 to 0.5 mg/kg, po or 0.2 to 0.4 mg/kg, iv administered as cassette dose. In kind it is ADME, organism-based, Canis lupus familiaris. The note with it: in vivo. In outline: as §1
Data set [6] is described as follows: Volume of distribution at steady state in dog at 0.2 to 0.5 mg/kg, po or 0.2 to 0.4 mg/kg, iv administered as cassette dose. As to conditions: in vivo, read-out: Vdss. In kind it is ADME, organism-based, Canis lupus familiaris. In outline:
as §1

Data set [7] in a line: Half life in human liver microsomes pretreated for 5 mins followed by NADPH addition by UV-LC/MS analysis. It is filed as ADME, microsome. (In general: Liver microsomes are a subcellular fraction often used to study metabolism.)
A short description of data set [8]: Half life in dog at 0.2 to 0.5 mg/kg, po or 0.2 to 0.4 mg/kg, iv administered as cassette dose. In kind it is ADME, organism-based, Canis lupus familiaris. As to conditions: in vivo. The essentials: as §1
Data set [9] deals with T1, Coagulation factor VII (Homo sapiens, UniProt P08709).
T1 sequence (P08709 whole entry): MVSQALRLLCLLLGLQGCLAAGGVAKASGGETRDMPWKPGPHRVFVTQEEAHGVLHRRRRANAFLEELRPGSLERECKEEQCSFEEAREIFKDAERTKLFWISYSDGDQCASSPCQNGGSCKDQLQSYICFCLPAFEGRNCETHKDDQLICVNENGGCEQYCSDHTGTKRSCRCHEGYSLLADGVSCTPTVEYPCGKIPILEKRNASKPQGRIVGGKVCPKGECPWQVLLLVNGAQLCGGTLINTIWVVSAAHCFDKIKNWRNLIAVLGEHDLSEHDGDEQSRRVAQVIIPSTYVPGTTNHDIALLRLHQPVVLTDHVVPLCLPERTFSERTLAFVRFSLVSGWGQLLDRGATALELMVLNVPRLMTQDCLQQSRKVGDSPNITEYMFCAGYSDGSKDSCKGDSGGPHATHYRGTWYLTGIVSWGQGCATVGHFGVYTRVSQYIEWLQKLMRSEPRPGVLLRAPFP
The data set can be described thus: Inhibition of human factor 7a.

Data set [10] concerns the target Prothrombin (Homo sapiens, UniProt P00734). The data set can be described thus: Inhibition of human thrombin.
Data set [11] concerns the target Vitamin K-dependent protein C (Homo sapiens, UniProt P04070). Put plainly: Inhibition of human activated protein C.
For data set [12], the target named is Trypsin (Homo sapiens, UniProt P07477+P07478+P35030). The data set can be described thus: Inhibition of human trypsin. It is filed as protein assay.
Data set [13] has as its target Plasminogen (Homo sapiens, UniProt P00747). The data set can be described thus: Inhibition of human plasmin.
Data set [14] concerns the target Tissue-type plasminogen activator (Homo sapiens, UniProt P00750). The data set can be described thus: Inhibition of human TPA.
In data set [15] the target is Urokinase-type plasminogen activator (Homo sapiens, UniProt P00749). Put plainly: Inhibition of human urokinase.
Data set [16] can be described thus: Inhibition of human chymotrypsin.
Data set [17] concerns the target Coagulation factor IX (Homo sapiens, UniProt P00740). Put plainly: Inhibition of human factor 9a.
The target in data set [18] is Coagulation factor X (Homo sapiens, UniProt P00742). The data set can be described thus: Inhibition of human factor 10a.
Data set [19] has as its target Plasma kallikrein (Homo sapiens, UniProt P03952). The data set can be described thus: Inhibition of human plasma kallikrein.

Chain of Coagulation factor X (P00742 41-179 limits assumed): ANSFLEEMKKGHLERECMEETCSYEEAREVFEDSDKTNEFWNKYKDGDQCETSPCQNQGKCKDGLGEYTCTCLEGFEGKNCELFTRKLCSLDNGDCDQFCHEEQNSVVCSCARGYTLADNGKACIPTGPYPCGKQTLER
Chain of Coagulation factor X (P00742 235-488 limits assumed): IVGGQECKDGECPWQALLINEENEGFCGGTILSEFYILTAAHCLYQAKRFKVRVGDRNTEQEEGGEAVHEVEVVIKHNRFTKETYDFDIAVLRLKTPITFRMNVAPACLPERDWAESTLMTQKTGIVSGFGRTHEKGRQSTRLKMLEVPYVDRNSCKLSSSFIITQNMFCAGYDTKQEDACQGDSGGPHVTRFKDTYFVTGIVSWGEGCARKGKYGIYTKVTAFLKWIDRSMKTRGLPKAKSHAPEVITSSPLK
Chain of Coagulation factor IX (P00740 47-191 limits assumed): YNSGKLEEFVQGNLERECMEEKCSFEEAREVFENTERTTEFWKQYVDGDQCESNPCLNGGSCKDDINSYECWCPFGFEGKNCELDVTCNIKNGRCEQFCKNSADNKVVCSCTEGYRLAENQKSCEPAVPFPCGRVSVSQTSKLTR
Chain of Coagulation factor IX (P00740 227-461 limits assumed): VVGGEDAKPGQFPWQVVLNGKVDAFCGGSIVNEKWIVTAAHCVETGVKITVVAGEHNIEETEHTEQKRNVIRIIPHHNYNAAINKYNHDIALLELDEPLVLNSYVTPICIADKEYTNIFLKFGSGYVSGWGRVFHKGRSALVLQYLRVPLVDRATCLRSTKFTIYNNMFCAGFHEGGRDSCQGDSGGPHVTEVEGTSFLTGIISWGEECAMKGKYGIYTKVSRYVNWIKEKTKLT
Chain of Tissue-type plasminogen activator (P00750 whole entry): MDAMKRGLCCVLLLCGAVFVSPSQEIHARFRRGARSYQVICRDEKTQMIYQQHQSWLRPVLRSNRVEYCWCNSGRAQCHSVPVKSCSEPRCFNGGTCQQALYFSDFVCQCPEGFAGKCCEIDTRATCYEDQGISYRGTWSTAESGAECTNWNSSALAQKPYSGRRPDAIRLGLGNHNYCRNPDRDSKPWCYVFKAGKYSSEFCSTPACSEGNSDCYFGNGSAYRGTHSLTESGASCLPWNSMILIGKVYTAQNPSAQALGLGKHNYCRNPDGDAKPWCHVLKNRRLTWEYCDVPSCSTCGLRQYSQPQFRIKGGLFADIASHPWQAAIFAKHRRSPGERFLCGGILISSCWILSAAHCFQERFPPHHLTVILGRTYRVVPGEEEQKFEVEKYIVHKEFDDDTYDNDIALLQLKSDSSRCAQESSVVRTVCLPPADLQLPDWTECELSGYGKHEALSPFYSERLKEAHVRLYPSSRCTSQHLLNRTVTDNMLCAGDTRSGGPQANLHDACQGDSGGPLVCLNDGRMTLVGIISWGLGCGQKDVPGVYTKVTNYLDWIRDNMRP
Chain of Vitamin K-dependent protein C (P04070 43-197 limits assumed): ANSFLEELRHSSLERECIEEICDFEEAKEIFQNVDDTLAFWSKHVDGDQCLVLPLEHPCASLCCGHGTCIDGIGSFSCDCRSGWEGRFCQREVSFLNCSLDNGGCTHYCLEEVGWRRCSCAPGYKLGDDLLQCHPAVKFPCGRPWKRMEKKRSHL
Chain of Vitamin K-dependent protein C (P04070 212-461 limits assumed): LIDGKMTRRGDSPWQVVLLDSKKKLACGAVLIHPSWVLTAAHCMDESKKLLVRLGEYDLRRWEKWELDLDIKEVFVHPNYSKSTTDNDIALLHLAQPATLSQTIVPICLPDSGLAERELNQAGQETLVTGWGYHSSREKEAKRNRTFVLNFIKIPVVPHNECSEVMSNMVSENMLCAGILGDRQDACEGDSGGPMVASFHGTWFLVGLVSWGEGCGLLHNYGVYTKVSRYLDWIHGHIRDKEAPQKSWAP
Chain of Plasminogen (P00747 97-580 limits assumed): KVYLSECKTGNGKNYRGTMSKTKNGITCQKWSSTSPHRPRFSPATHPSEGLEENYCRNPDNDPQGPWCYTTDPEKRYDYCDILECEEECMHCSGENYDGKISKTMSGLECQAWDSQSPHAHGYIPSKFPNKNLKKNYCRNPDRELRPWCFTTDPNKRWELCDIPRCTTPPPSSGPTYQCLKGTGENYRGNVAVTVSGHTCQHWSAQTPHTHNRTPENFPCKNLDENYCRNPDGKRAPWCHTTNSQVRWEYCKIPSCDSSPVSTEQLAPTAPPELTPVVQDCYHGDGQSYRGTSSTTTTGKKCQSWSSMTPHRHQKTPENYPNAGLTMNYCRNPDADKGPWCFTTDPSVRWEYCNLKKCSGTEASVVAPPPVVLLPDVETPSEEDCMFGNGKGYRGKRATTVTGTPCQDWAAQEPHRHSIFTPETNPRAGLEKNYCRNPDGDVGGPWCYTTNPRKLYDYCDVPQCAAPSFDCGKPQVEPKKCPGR
Chain of Plasminogen (P00747 581-810 limits assumed): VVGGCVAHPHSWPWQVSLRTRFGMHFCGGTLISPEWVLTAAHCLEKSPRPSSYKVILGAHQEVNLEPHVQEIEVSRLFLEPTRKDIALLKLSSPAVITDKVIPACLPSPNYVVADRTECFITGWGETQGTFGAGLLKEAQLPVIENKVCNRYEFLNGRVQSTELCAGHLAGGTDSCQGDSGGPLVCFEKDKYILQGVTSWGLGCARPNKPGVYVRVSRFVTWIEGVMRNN
Chain of Coagulation factor XI (P03951 19-387 limits assumed): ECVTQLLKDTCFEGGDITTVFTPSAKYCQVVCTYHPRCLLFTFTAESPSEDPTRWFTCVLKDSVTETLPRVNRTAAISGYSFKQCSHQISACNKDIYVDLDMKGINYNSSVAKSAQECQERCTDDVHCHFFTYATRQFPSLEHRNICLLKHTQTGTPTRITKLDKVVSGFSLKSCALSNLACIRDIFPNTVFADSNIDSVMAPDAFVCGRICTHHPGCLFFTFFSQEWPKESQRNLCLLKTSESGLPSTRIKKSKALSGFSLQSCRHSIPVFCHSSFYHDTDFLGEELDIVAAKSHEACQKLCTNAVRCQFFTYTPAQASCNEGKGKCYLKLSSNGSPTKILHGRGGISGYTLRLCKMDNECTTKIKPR
Chain of Coagulation factor XI (P03951 388-625 limits assumed): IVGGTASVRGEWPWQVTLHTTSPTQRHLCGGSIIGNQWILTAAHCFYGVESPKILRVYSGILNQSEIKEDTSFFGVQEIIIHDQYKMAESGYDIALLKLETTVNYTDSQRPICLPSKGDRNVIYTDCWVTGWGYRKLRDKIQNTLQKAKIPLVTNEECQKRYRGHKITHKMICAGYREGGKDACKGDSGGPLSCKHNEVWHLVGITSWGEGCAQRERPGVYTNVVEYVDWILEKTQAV
Chain of Plasma kallikrein (P03952 20-390 limits assumed): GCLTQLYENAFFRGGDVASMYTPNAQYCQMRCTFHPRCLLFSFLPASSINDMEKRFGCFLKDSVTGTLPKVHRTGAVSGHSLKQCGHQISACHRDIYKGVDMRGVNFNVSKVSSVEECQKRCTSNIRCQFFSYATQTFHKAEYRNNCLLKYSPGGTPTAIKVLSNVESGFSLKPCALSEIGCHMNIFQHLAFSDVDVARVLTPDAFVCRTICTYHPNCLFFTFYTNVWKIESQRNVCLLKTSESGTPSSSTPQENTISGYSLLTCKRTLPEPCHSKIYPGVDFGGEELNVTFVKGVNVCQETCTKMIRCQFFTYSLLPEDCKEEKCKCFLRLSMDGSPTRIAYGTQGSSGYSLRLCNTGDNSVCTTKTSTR
Chain of Plasma kallikrein (P03952 391-638 limits assumed): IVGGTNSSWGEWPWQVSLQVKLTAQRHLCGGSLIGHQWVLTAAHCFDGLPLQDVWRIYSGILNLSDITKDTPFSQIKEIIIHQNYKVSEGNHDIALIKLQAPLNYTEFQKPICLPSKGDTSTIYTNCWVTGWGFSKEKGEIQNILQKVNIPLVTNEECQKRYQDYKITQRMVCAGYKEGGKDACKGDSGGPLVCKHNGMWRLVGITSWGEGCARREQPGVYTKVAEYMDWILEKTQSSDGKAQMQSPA

Consider `COC(=O)Nc1ccc(-c2nc([C@H](Cc3ccccc3)NC(=O)/C=C/c3cc(Cl)ccc3-n3cnnn3)[nH]c2Cl)cc1`, for which the EC1.5 in data set [1] was determined as 5.3 µM.

By bioavailability is commonly meant dose-corrected exposure relative to a reference, in per cent. Lower therefore signals poor availability. Regarding `COC(=O)Nc1ccc(-c2ccnc([C@H](Cc3ccccc3)NC(=O)/C=C/c3cc(Cl)ccc3-n3cnnn3)c2)cc1`, in [1], the EC1.5 is over 40 µM. Further, the bioavailability in [2] came to 34%.

One may read the Ki as the dissociation constant of the complex between target and ligand, obtained from inhibition or displacement. A lower Ki goes with a stronger hold on the target. The half-life is the time needed for the level to fall by half in the phase considered. As to `COC(=O)Nc1ccc(-c2cc([C@H](CC(=O)N3CC[C@@H](O)C3)NC(=O)/C=C/c3cc(Cl)ccc3-n3cnnn3)c(Cl)nn2)cc1`, the inhibition constant Ki in [3] was 6.6 nM. Also, in data set [4], the bioavailability is under 3%. Besides, in [5], the clearance worked out at 24.7 mL/min/kg. In addition, the Vd in [6] is 1.2 L/kg. In [1], the EC1.5 came to 1.6 µM. In addition, the half-life is 36 min in data set [7] and 54 min in data set [8].

As for `COC(=O)Nc1ccc(-c2cc([C@H](Cc3ccncc3)NC(=O)/C=C/c3cc(Cl)ccc3-n3cnnn3)nnc2Cl)cc1`, the Ki in data set [3] stood at 12 nM. Moreover, in data set [1], the EC1.5 was 6.2 µM. In data set [7], the half-life is 2.8 min.

`COC(=O)Nc1ccc(-c2cc([C@H](Cc3ccccc3)NC(=O)/C=C/c3cc(Cl)ccc3-n3cnnn3)nnc2OC)cc1` displayed a Ki in data set [3] of 36 nM. For the same compound, the EC1.5 in data set [1] amounted to 50 µM.

`COC(=O)Nc1ccc(-c2cc([C@H](Cc3ccccc3)NC(=O)/C=C/c3cc(Cl)ccc3-n3cnnn3)nnc2C(=O)O)cc1` had a Ki in data set [3] of 11 nM. In addition, the EC1.5 in data set [1] was found to be 32 µM.

In the case of `COC(=O)Nc1ccc(-c2cc([C@H](Cc3ccccc3)NC(=O)/C=C/c3cc(Cl)ccc3-n3cnnn3)nnc2C)cc1`, the Ki is over 13300 nM in data set [9]; 10 nM in [3]; over 13300 nM in data set [10]; over 64400 nM in data set [11]; over 6220 nM in [12]; over 53400 nM in data set [13]. Moreover, the Ki in data set [14] is over 14700 nM; in data set [15], over 29700 nM; in data set [16], over 27200 nM; in [17], 39300 nM; in [18] it was over 3000 nM; in [19], 1370 nM. Moreover, in [4], the bioavailability amounted to 14%. Moreover, in [5], the clearance turned out to be 9.2 mL/min/kg. Besides, the Vd in [6] was 1.2 L/kg. The EC1.5 in data set [1] was 11 µM. Also, the figures for the half-life in data set [7] and in data set [8] were 5.1 min and 120 min, respectively.

For `COC(=O)Nc1ccc(-c2cc([C@H](Cc3ccccc3)NC(=O)/C=C/c3cc(Cl)ccc3-n3cnnn3)c(Cl)nn2)cc1`, the Ki in data set [9] was 3280 nM; in data set [3] it was 1.9 nM; in data set [10], 10600 nM; in [11], 16300 nM; in [12], 3730 nM; in data set [13] it was 4490 nM. For the same compound, the Ki in data set [14] was found to be 994 nM; in [15], 13300 nM; in data set [16], 29600 nM; in data set [17], 22000 nM; in [18], 1940 nM; in [19] it was 192 nM. The compound also had a bioavailability in [4] of under 3%. This compound registered a clearance in [5] of 15.5 mL/min/kg. In addition, the Vd in data set [6] was found to be 2.1 L/kg. Besides, in data set [1], the EC1.5 was determined as 2.2 µM. Besides, the half-life in [7] is 31 min; in data set [8] it was 108 min.

With `COC(=O)Nc1ccc(-c2cc([C@H](Cc3ccccc3)NC(=O)/C=C/c3cc(Cl)ccc3-n3cnnn3)cnn2)cc1`, the Ki in data set [3] was determined as 4.1 nM. The compound also returned a bioavailability in [4] of under 3%. In [5], the clearance came to 18.2 mL/min/kg. Moreover, in data set [6], the Vd is 1.4 L/kg. In addition, the EC1.5 in data set [1] was determined as 3.5 µM. The results for the half-life in data set [7] and in data set [8] were 9.6 min and 66 min, respectively.

For the compound `COC(=O)Nc1ccc(-c2cc([C@H](C[C@@H]3CCCN(C(C)=O)C3)NC(=O)/C=C/c3cc(Cl)ccc3-n3cnnn3)nnc2Cl)cc1`, the affinity in data set [3] corresponds to a Ki of 89 nM. Moreover, in data set [1], the EC1.5 came to 8.8 µM.

Turning to `COC(=O)Nc1ccc(-c2cc([C@H](Cc3ccccc3)NC(=O)/C=C/c3cc(Cl)ccc3-n3cnnn3)c(=O)[nH]n2)cc1`, in [3], the affinity corresponds to a Ki of 22 nM. Also, the EC1.5 in data set [1] was determined as 19 µM.

On to `COC(=O)Nc1ccc(-c2cc([C@H](Cc3ccccc3)NC(=O)/C=C/c3cc(Cl)ccc3-n3cnnn3)c(C)nn2)cc1`, for which the affinity in [3] corresponds to a Ki of 6.1 nM. Also, in [1], the EC1.5 was 14 µM.

Regarding `COC(=O)Nc1ccc(-c2cc([C@H](Cc3cccc(F)c3)NC(=O)/C=C/c3cc(Cl)ccc3-n3cnnn3)nnc2Cl)cc1`, in data set [3], the Ki was found to be 10 nM. The EC1.5 in data set [1] was 17 µM. Moreover, the half-life in [7] turned out to be 12 min.

Turning to `COC(=O)Nc1ccc(-c2cc([C@H](Cc3ccccc3)NC(=O)/C=C/c3cc(Cl)ccc3-n3cnnn3)nnc2Cl)cc1`, the Ki is over 13300 nM in data set [9]; 9.6 nM in [3]; over 13300 nM in data set [10]; over 64400 nM in data set [11]; over 6220 nM in [12]; 76600 nM in data set [13]. Also, the Ki is 10100 nM in [14]; over 29700 nM in data set [15]; over 27200 nM in data set [16]; over 73700 nM in data set [17]; 200 nM in data set [18]; over 6000 nM in [19]. Besides, the bioavailability in data set [4] amounted to 16%. The compound also showed a clearance in [5] of 6.3 mL/min/kg. Besides, the Vd in data set [6] stood at 2.3 L/kg. The EC1.5 in [1] amounted to 9.3 µM. For the same compound, the half-life is 8.6 min in [7] and 426 min in data set [8].

Compound `CNC(=O)c1nnc([C@H](Cc2ccccc2)NC(=O)/C=C/c2cc(Cl)ccc2-n2cnnn2)cc1-c1ccc(NC(=O)OC)cc1` returned a Ki in data set [3] of 31 nM. The EC1.5 in data set [1] turned out to be 45 µM.

For `COC(=O)Nc1ccc(-c2cnnc([C@H](Cc3ccccc3)NC(=O)/C=C/c3cc(Cl)ccc3-n3cnnn3)c2)cc1`, the Ki in [9] was over 13300 nM; in [3] it was 7 nM; in data set [10] it was over 13300 nM; in data set [11], 68000 nM; in data set [12] it was over 6220 nM; in [13], 38100 nM. In addition, the Ki is over 14700 nM in data set [14]; over 29700 nM in [15]; 11900 nM in data set [16]; 840 nM in data set [18]; 268 nM in data set [19]. The compound further came in with a bioavailability in data set [4] of 18%. In addition, the clearance in data set [5] amounted to 8.9 mL/min/kg. Also, in data set [6], the Vd is 1.3 L/kg. Moreover, the EC1.5 in [1] stood at 14 µM. For the same compound, the figures for the half-life in data set [7] and in data set [8] were 9.1 min and 108 min, respectively.

In [3], `COC(=O)Nc1ccc(-c2cc([C@H](CC(=O)N3CC[C@@H](O)C3)NC(=O)/C=C/c3cc(Cl)ccc3-n3cnnn3)nnc2Cl)cc1` came in with a Ki of 26 nM. In addition, the EC1.5 in [1] is 7.5 µM.

`COC(=O)Nc1ccc(-c2cc([C@H](Cc3ccccc3)NC(=O)/C=C/c3cc(Cl)ccc3-n3cnnn3)n[nH]c2=O)cc1`: the Ki in data set [3] was 10 nM. For the same compound, the EC1.5 in [1] amounted to 11 µM.

`COC(=O)Nc1ccc(-c2cc([C@H](Cc3ccc(F)cc3)NC(=O)/C=C/c3cc(Cl)ccc3-n3cnnn3)nnc2Cl)cc1`: the Ki in data set [3] was found to be 9.3 nM. In data set [4], this compound displayed a bioavailability of 12%. For the same compound, the clearance in data set [5] was 5.1 mL/min/kg. In data set [6], the Vd came out at 1.5 L/kg. Moreover, the EC1.5 in [1] came out at 22 µM. The figures for the half-life in [7] and in [8] were 20 min and 402 min, respectively.

Compound `COC(=O)Nc1ccc(-c2cc([C@H](CC(=O)N3CCN(C)CC3)NC(=O)/C=C/c3cc(Cl)ccc3-n3cnnn3)c(Cl)nn2)cc1` gave a Ki in data set [3] of 4 nM. Besides, in data set [1], the EC1.5 was determined as 0.9 µM.
